Measurements reported in ChEMBL document CHEMBL4477210, “Gramine Derivatives Targeting Ca(2+) Channels and Ser/Thr Phosphatases: A New Dual Strategy for the Treatment of Neurodegenerative Diseases” (J Med Chem, 2016).
The source made the active and inactive calls. No cut-off for these calls is given here.

Columns and labels:
SH-SY5Y [1] = test: Neuroprotective activity in human SH-SY5Y cells assessed as reversal of okadaic acid-induced cytotoxicity at 0.1 uM preincubated for 24 hrs followed by […] by MTT assay; type: functional
SH-SY5Y [2] = test: Cytotoxicity against human SH-SY5Y cells assessed as reduction of cell viability at <10 uM incubated for 48 hrs by MTT assay; type: cell-based
In short: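 SH-SY5Y cells exposed to compounds for 48 h; viability read by MTT reduction (final 0.3 mg/mL, 2 h at 37 °C in the dark), formazan dissolved in DMSO, absorbance at 540 nm, expressed as % of untreated cells.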

Homo sapiens [3] = species: Homo sapiens; test: (§1) Suppression of okadaic acid-induced inhibition of PP1/PP2A in human SHSY-5Y cells at 0.1 uM using pNPP as substrate assessed as remaining total phosphatase activity incubated for 30 mins by colorimetric assay (reference value: 68 +/- 2%); type: cell-based
In short: (§2)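 SH-SY5Y cells treated with compound at 0.1 μM plus okadaic acid 15 nM (24 h preincubation, then coincubation). Medium removed; assay buffer with pNPP (10 mM) added, 30 min at 37 °C in the dark, absorbance at 405 nm. For Ser/Thr activity, 1 mM orthovanadate added to the buffer. Expressed as % of untreated cells; at least four experiments.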

Bos taurus [4] = species: Bos taurus; test: Inhibition of VGCC in bovine chromaffin cells assessed as reduction in depolarization-evoked Ca2+ current at 1 uM at -80 mV holding potential using 50 millisec depolarization pulses every 20 secs by patch clamp method; type: cell-based
Homo sapiens [5] = species: Homo sapiens; test: as §1, with “Ser/Thr” for “total”, “mins in presence of tyrosine phosphatase inhibitor sodium orthovanadate” for “mins”, “61” for “68”, “3%)” for “2%)”; type: cell-based; in short: as §2
[6] = test system: Voltage-gated calcium channel; test: Inhibition of VGCC in human SHSY-5Y cells assessed as reduction of K+-evoked cytosolic ca2+ at 1 uM incubated for 10 mins prior to KCl addition by Fluo-4-AM probe-based fluorescence analysis; type: cell-based
In short: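 SH-SY5Y cells at confluence (48 h after seeding) loaded with 10 μM Fluo-4/AM plus 0.2% pluronic in Krebs–HEPES (pH 7.4) for 45 min at 37 °C, then washed. Compound at 1 μM for 10 min, then KCl 70 mM. Ex 485/em 520 nm; signal normalized to Fmax (Triton X-100) minus Fmin (MnCl2). At least six experiments versus K+ response without compound.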

Cortical neurone [7] = test: Cytotoxicity against rat cortical motor neurons assessed as reduction of cell viability at 1 uM incubated for 48 hrs by MTT assay; type: cell-based
In short: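 Rat cortical motor neurons in neurobasal medium with 2% B-27 on poly-D-lysine, grown 8−10 days to a dense network, then exposed to compound for 48 h. Viability read by MTT (0.3 mg/mL final, 30 min, 37 °C, dark), formazan dissolved in DMSO, absorbance 540 nm, expressed as % of untreated cells.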

[8] = (§3) Neuroprotective activity in Sprague-Dawley rat hippocampal cells assessed as reversal of glutamate-induced cytotoxicity at 10 uM incubated for 4 hrs by MTT assay; type: functional, Hippocampal neurone
In short: (§4)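 Hippocampal slices from 2-month-old Sprague–Dawley rats stabilized 45 min at 34 °C, then coincubated 4 h with compound and glutamate 1 mM. Viability by MTT (0.3 mg/mL, 30 min), absorbance at 540 nm. Reported as % protection relative to glutamate-only slices; at least four tissue batches in quadruplicate.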

Cortical neurone [9] = test: Neuroprotective activity in rat cortical motor neurons assessed as reversal of veratridine-induced cytotoxicity at 0.1 uM incubated for 24 hrs followed by coincubation with veratridine for 24 hrs by MTT assay; type: functional
[10] = test system: Voltage-gated calcium channel; test: Inhibition of VGCC in human SHSY-5Y cells assessed as reduction of K+-evoked cytosolic ca2+ at 3 uM incubated for 10 mins prior to KCl addition by Fluo-4-AM probe-based fluorescence analysis; type: cell-based
In short: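 SH-SY5Y cells grown to confluence over 48 h, then loaded with 10 μM Fluo-4/AM and 0.2% pluronic acid in Krebs–HEPES (pH 7.4) for 45 min at 37 °C and washed. Compound added 10 min before depolarisation with KCl 70 mM. Fluorescence read at ex 485/em 520 nm and normalised to Fmax (Triton X-100) and Fmin (MnCl2). Inhibition taken against the K+ response without compound; ≥6 experiments.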

Hippocampal neurone = test: as §3; type: functional; in short: as §4
Bos taurus [11] = species: Bos taurus; test: Inhibition of VGCC in bovine chromaffin cells assessed as potentiation of compound-induced of reduction in depolarization-evoked Ca2+ current at 1 uM at -80 mV holding potential using 50 millisec depolarization pulses every 20 secs in presence of L-type VGCC blocker nifedipine by patch clamp method; type: cell-based
Bos taurus [12] = species: Bos taurus; test: Inhibition of VGCC in bovine chromaffin cells assessed as reduction in depolarization-evoked Ca2+ current at 1 uM at -80 mV holding potential using 50 millisec depolarization pulses every 20 secs in presence of […] N and P/Q type VGCC blocker omega-conotoxin MV2C by patch clamp method; type: cell-based

Structure (SMILES)	Activity (SH-SY5Y [1])	Activity (SH-SY5Y [2])	Activity (Homo sapiens [3])	inhibition (Bos taurus [4])	Activity (Homo sapiens [5])	inhibition (INH) [6]	Activity (Cortical neurone [7])	Activity [8]	Activity (Cortical neurone [9])	inhibition (INH) [10]	Activity (Hippocampal neurone)	inhibition (Bos taurus [11])	inhibition (Bos taurus [12])
Brc1ccc2c(c1)c(CN1CCCCC1)cn2Cc1ccccc1	54%	Non-Toxic	79%	Active	70%	45%							
c1ccc2c(CN3CCCCC3)c[nH]c2c1	47%	Non-Toxic	76%		79%	30%	Toxic						
CN(C)Cc1c[nH]c2ccc(Br)cc12 [BROMOGRAMINE]	47%	Non-Toxic	80%		76%	3%		40%					
Cc1ccc2c(c1)c(CN(C)C)cn2Cc1ccccc1	44%	Non-Toxic	73%		66%	18%							
CCCCn1cc(CN(C)C)c2cc(Br)ccc21	66%	Non-Toxic	81%		76%	14%		40%					
Brc1ccc2c(c1)c(CN1CCCCC1)cn2CCCCN1CCCCC1	61%	Non-Toxic	73%		70%	19%	Toxic		0%				
C#CCn1cc(CN(C)C)c2cc(Br)ccc21	12%	Non-Toxic	70%		64%	10%							
CCCCn1cc(CN2CCCCC2)c2cc(Br)ccc21	71%	Non-Toxic	78%	Active	79%	63%							
CC12CC3CC(C)(C1)CC(N)(C3)C2			77%		78%								
COC(=O)C1=C(C)NC(C)=C(C(=O)OC)C1c1ccccc1[N+](=O)[O-] [NIFEDIPINE]										73%			
Cc1ccc2[nH]cc(CN(C)C)c2c1	59%	Non-Toxic	79%		77%	10%							
CN(C)Cc1cn(CCCCN2CCCCC2)c2ccc(Br)cc12	31%	Non-Toxic	73%		68%	14%							
CN(C)Cc1c[nH]c2ccccc12 [GRAMINE]	45%		80%	Active	76%	25%							
C#CCn1cc(CN2CCCCC2)c2cc(Br)ccc21	47%	Non-Toxic	77%		72%	42%							
Cc1ccc2c(c1)c(CN1CCCCC1)cn2CCCCCl	56%	Non-Toxic	71%		62%	35%					Active		
COc1ccc2[nH]cc(CCNC(C)=O)c2c1 [MELATONIN]	43%												
CCOC(=O)CCCn1cc(CN(C)C)c2cc(Br)ccc21	58%	Non-Toxic	76%		66%	13%					Active		
Cc1ccc2[nH]cc(CN3CCCCC3)c2c1	38%	Non-Toxic	71%		69%	16%							
Brc1ccc2[nH]cc(CN3CCCCC3)c2c1	60%	Non-Toxic	74%		67%	7%							
CN(C)Cc1cn(Cc2ccccc2)c2ccc(Br)cc12	56%	Non-Toxic	81%		78%	38%							
ClCCCCn1cc(CN2CCCCC2)c2cc(Br)ccc21	48%	Non-Toxic	68%		62%	57%							
C#CCn1cc(CN2CCCCC2)c2cc(C)ccc21	42%	Non-Toxic	71%		66%	25%							
C#CCn1cc(CN(C)C)c2cc(C)ccc21	12%	Non-Toxic	80%		74%	14%							
CCOC(=O)CCCn1cc(CN2CCCCC2)c2cc(Br)ccc21	43%	Non-Toxic	73%		71%	16%							
Cc1ccc2c(c1)c(CN1CCCCC1)cn2CCCCN1CCCCC1	26%	Non-Toxic	72%		70%	4%							
Cc1ccc2c(c1)c(CN1CCCCC1)cn2Cc1ccccc1	56%	Non-Toxic	77%	40%	78%	22%						Active	Active
Cc1ccc2c(c1)c(CN(C)C)cn2CCCCN1CCCCC1	37%	Non-Toxic	74%		68%	16%							
CCCCn1cc(CN2CCCCC2)c2cc(C)ccc21	46%	Non-Toxic	69%	Active	66%	21%							
